Results taken from ChEMBL document CHEMBL4732072, “Synthesis of 17β-hydroxysteroid dehydrogenase type 10 steroidal inhibitors: Selectivity, metabolic stability and enhanced potency” (Eur J Med Chem, 2021).
pIC50: −log10 of the molar value.

How the values were obtained:
HEK293 [1] = experiment: Potency index, ratio of (3R,5S,8R,9S,10S,13S,14S)-3-hydroxy-3-((4-(3-methoxybenzyl)piperazin-1-yl)methyl)-10,13-dimethyltetradecahydro-1H-cyclopenta[a]phenanthren-17(2H)-one IC50 to compound IC50 for inhibition of human 17-beta-HSD10 expressed in HEK-293 cells; assay type: cell-based
[2] = Inhibition of human 17-beta-HSD10 expressed in HEK293 cells assessed as reduction in oxidation of [14C]-estradiol to [14C]-estrone incubated for 40 hrs by thin layer chromatography; assay type: cell-based
Outline: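 The same HEK-293[17β-HSD10] cell assay was used: 2.5 x 10^5 cells, 0.5% final DMSO, 1 µM E2/[14C]-E2 (9:1) for 40 h at 37°C, with Et2O extraction, TLC and radioactivity quantification. Inhibitor was tested from 0.01 to 5 µM in triplicate. IC50 was calculated from the inhibition curves.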

[3] = target: T1, 17-beta-hydroxysteroid dehydrogenase type 3 (Homo sapiens, UniProt P37058); experiment: Inhibition of human 17-beta-HSD3 expressed in LNCaP cells assessed as reduction in […]-3,17-dione to [14C]-testosterone at 3 uM incubated for 1 hr by thin layer chromatography; assay type: cell-based
T1 sequence (P37058 whole entry): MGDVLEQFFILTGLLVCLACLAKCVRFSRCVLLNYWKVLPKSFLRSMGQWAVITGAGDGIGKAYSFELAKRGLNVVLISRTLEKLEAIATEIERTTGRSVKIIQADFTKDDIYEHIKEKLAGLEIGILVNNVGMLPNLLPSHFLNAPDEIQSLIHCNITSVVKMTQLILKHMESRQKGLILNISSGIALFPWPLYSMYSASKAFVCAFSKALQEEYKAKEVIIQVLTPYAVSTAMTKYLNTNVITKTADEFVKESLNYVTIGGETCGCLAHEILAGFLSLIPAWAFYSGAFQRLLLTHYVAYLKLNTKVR
Outline: (§1)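 LNCaP cells overexpressing 17β-HSD3 were plated at 10^4 per well in medium without hygromycin for 2 days. 15 nM [14C]-4-androstene-3,17-dione plus inhibitor was then added (final DMSO 0.05%) for 1 h at 37°C. Steroids were Et2O-extracted and separated by silica TLC (toluene/acetone 4:1). % inhibition was taken from radioactivity-based % transformation versus a blank control.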

[4] = Metabolic stability in human liver microsomes assessed as compound remaining at 1 uM incubated for 1 hr in presence of NADPH by HPLC-MS analysis; assay type: ADME, Microsome; details: read-out: Stabilty
Outline: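 Human liver microsomes (40 µg) were incubated with compound for 1 h at 37°C, with or without 10 mM NADPH, in 50 mM Tris with 10 mM MgCl2. The reaction was quenched with MeOH and centrifuged, and supernatants from 2 assays were pooled. Analysis was by HPLC-MS with UV at 190 nm. Remaining % = peak area with NADPH / area without NADPH x 100, from two experiments in duplicate.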

HEK293 [5] = experiment: Inhibition of human 17-beta-HSD10 expressed in HEK293 cells assessed as reduction in oxidation of [14C]-estradiol to [14C]-estrone at 3 uM incubated for 40 hrs by thin layer chromatography; assay type: cell-based
Outline: (§2)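 Stably transfected HEK-293 cells expressing human 17β-HSD10 (G418-selected) were seeded at 2.5 x 10^5 per well for 24 h. Inhibitor was added from a DMSO stock (final DMSO 0.5%) with E2/[14C]-E2 (9:1, final 1 µM) for 40 h at 37°C. Steroids were Et2O-extracted, TLC-separated and quantified by radioactivity. % inhibition was taken from blank-corrected % transformation, run in triplicate.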

HEK293 [6] = experiment: Inhibition of human 17-beta-HSD10 expressed in HEK293 cells assessed as reduction in oxidation of [14C]-estradiol to [14C]-estrone at 0.3 uM incubated for 40 hrs by thin layer chromatography; assay type: cell-based; outline: as §2
[7] = target: T1, 17-beta-hydroxysteroid dehydrogenase type 3; experiment: Inhibition of human 17-beta-HSD3 expressed in LNCaP cells assessed as reduction in […]-3,17-dione to [14C]-testosterone at 0.3 uM incubated for 1 hr by thin layer chromatography; assay type: cell-based; outline: as §1

Row | SMILES | Ratio IC50 (HEK293 [1]) | pIC50 [2] | inhibition at 3 µM [3] [%] | remaining at 1 h, 1 µM [4] [%] | inhibition (HEK293 [5]) [%] | inhibition (HEK293 [6]) [%] | inhibition at 0.3 µM [7] [%]
1 | C[C@]12CC[C@](O)(CN3CCN(C(=O)c4ccc(C(=O)c5ccccc5)cc4)CC3)C[C@@H]1CC[C@@H]1[C@@H]2CC[C@]2(C)C(=O)CC[C@@H]12 | 0.79 | 5.55 | – | – | – | – | –
2 | CN(C)S(=O)(=O)c1ccc(NC(=S)N2CCN(C[C@@]3(O)CC[C@@]4(C)[C@@H](CC[C@@H]5[C@@H]4CC[C@]4(C)C(=O)CC[C@@H]54)C3)CC2)cc1 | 2.11 | 5.97 | – | – | – | – | –
3 | COc1cccc(CN2CCN(C[C@@]3(O)CC[C@@]4(C)[C@@H](CC[C@@H]5[C@@H]4CC[C@]4(C)[C@@H](O)CC[C@@H]54)C3)CC2)c1 | – | – | 48.7 | 67.2 | 42.4 | 8.5 | 5
4 | C#C[C@]1(O)CC[C@H]2[C@@H]3CC[C@H]4C[C@@](O)(CN5CCN(Cc6cccc(OC)c6)CC5)CC[C@]4(C)[C@H]3CC[C@@]21C | – | – | 4 | 45.5 | 45.8 | 22.4 | 2
5 | CC(=O)c1cccc(C(=O)N2CCN(C[C@@]3(O)CC[C@@]4(C)[C@@H](CC[C@@H]5[C@@H]4CC[C@]4(C)C(=O)CC[C@@H]54)C3)CC2)c1 | 0.98 | 5.64 | – | – | – | – | –
6 | CCN(C)S(=O)(=O)N1CCN(C[C@@]2(O)CC[C@@]3(C)[C@@H](CC[C@@H]4[C@@H]3CC[C@]3(C)C(=O)CC[C@@H]43)C2)CC1 | 1.44 | 5.80 | – | – | – | – | –
7 | COc1cc(C)ccc1CN1CCN(C[C@@]2(O)CC[C@@]3(C)[C@@H](CC[C@@H]4[C@@H]3CC[C@]3(C)C(=O)CC[C@@H]43)C2)CC1 | 0.75 | 5.52 | – | – | – | – | –
8 | C[C@]12CC[C@](O)(CN3CCN(C(=O)c4ccc(-c5ccccc5)cc4)CC3)C[C@@H]1CC[C@@H]1[C@@H]2CC[C@]2(C)C(=O)CC[C@@H]12 | 0.87 | 5.59 | – | – | – | – | –
9 | COc1cccc(CN2CCN(C[C@@]3(O)CC[C@@]4(C)[C@@H](CC[C@@H]5[C@@H]4CC[C@]4(C)[C@H](O)CC[C@@H]54)C3)CC2)c1 | – | – | 3.8 | 70.6 | 36.9 | 13.5 | 5.2
10 | COc1cccc(CN2CCN(C[C@@]3(O)CC[C@@]4(C)[C@@H](CC[C@@H]5[C@@H]4CC[C@]4(C)C(=O)CC[C@@H]54)C3)CC2)c1 | – | 5.65 | 84.4 | 28 | 70.4 | 40.7 | 30.2
11 | Cc1cc(C)cc(C(=O)N2CCN(C[C@@]3(O)CC[C@@]4(C)[C@@H](CC[C@@H]5[C@@H]4CC[C@]4(C)C(=O)CC[C@@H]54)C3)CC2)c1 | 1.1 | 5.69 | – | – | – | – | –
12 | COc1cc(CN2CCN(C[C@@]3(O)CC[C@@]4(C)[C@@H](CC[C@@H]5[C@@H]4CC[C@]4(C)C(=O)CC[C@@H]54)C3)CC2)ccc1C | 5.38 | 6.38 | – | – | – | – | –
13 | C[C@]12CC[C@](O)(CN3CCN(Cc4cnc5ccccc5c4)CC3)C[C@@H]1CC[C@@H]1[C@@H]2CC[C@]2(C)C(=O)CC[C@@H]12 | 2.33 | 6.01 | – | – | – | – | –
14 | C[C@]12CC[C@](O)(CN3CCN(C(=S)NCc4cccc(C(F)(F)F)c4)CC3)C[C@@H]1CC[C@@H]1[C@@H]2CC[C@]2(C)C(=O)CC[C@@H]12 | 1.6 | 5.85 | – | – | – | – | –
15 | COc1cc(CN2CCN(C[C@@]3(O)CC[C@@]4(C)[C@@H](CC[C@@H]5[C@@H]4CC[C@]4(C)C(=O)CC[C@@H]54)C3)CC2)ccc1C(F)(F)F | 16.1 | 6.85 | – | – | – | – | –
16 | C[C@]12CC[C@](O)(CN3CCN(C(=O)c4ccc(C#N)cc4)CC3)C[C@@H]1CC[C@@H]1[C@@H]2CC[C@]2(C)C(=O)CC[C@@H]12 | 1.36 | 5.78 | – | – | – | – | –
17 | COc1cc(CN2CCN(C[C@@]3(O)CC[C@@]4(C)[C@@H](CC[C@@H]5[C@@H]4CC[C@]4(C)[C@H](O)CC[C@@H]54)C3)CC2)ccc1C(F)(F)F | 2.4 | 6.02 | – | – | – | – | –
18 | COc1cccc(CN2CCN(C[C@@]3(O)CC[C@@]4(C)[C@@H](CC[C@@H]5[C@@H]4CC[C@]4(C)C(=O)C(C)(C)C[C@@H]54)C3)CC2)c1 | – | – | 51.9 | 54.5 | 27.9 | 10.8 | 12.4
19 | COc1cccc(CN2CCN(C[C@@]3(O)CC[C@@]4(C)[C@@H](CC[C@@H]5[C@@H]4CC[C@@]4(C)[C@H]5CCC4(F)F)C3)CC2)c1 | – | – | -0.5 | 34.1 | 40.8 | 5.5 | 1.1
20 | C#C[C@]1(O)CC[C@H]2[C@@H]3CC[C@H]4C[C@@](O)(CN5CCN(Cc6ccc(C(F)(F)F)c(OC)c6)CC5)CC[C@]4(C)[C@H]3CC[C@@]21C | 1.8 | 5.90 | – | – | – | – | –
21 | COc1cccc(CN2CCN(C[C@@]3(O)CC[C@@]4(C)[C@@H](CC[C@@H]5[C@@H]4CC[C@@]4(C)[C@H]5CC[C@]4(C)O)C3)CC2)c1 | – | – | 20.6 | 21.8 | 41.9 | 20.5 | 2
